Experimental data reported in publication PMC8799559 (Advances in Therapy, 2021).

Key:
[1] = fixed at legacy model estimate ref 13, cited from earlier work
[2] = legacy model, 50 subjects receiving venetoclax + R ref 13; cited from earlier work
[3] = Population pharmacokinetics; assay type: in vivo, human
Summary of the method: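 Plasma drug measured by validated LC-MS/MS; LLOQ 2.08 or 2.18 ng/mL. Intensive sampling on cycle 1 day 4 and cycle 2 day 1, pre-dose to 8 h post-dose, plus pre-dose samples on cycle 1 day 8 and cycle 2 day 10. Prior model built on 505 subjects from eight studies applied by nonlinear mixed-effects (FOCEI). Checked by diagnostic plots, VPCs and NPDE.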

tumor size = details: cited from earlier work
[4] = phase 3 MURANO study, R/R CLL ref 19; cited from earlier work
1L DLBCL = assay type: in vivo, human; details: all-comers and BCL-2-IHC-positive subpopulations, logistic regression
Summary of the method: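 Phase 2 1L DLBCL patients (n = 199) given 800 mg test compound on a 10/21-day schedule with R-CHOP. PET-CT complete response assessed at the end-of-treatment visit, 6–8 weeks from day 1 of the last cycle. Logistic regression (logit link) on nominal AUCss; α = 0.05 for the exposure coefficient. Covariates added by forward stepwise selection at α = 0.01.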

[5] = tested on: circulating lymphocyte counts; details: cited from earlier work
[6] = food effect on relative bioavailability

- half-life ([3]; human, plasma, oral): 25.2 h
- θV2/F,GO27878 (study effect on V2/F) ([3]; multiplicative CAVALLI study effect relative to legacy model): 2.33
Compound: CC1(C)CCC(CN2CCN(c3ccc(C(=O)NS(=O)(=O)c4ccc(NCC5CCOCC5)c([N+](=O)[O-])c4)c(Oc4cnc5[nH]ccc5c4)c3)CC2)=C(c2ccc(Cl)cc2)C1 [venetoclax]
- θCL/F, moderate CYP3A inhibitor ([1]; covariate effect on CL/F): 0.84
- θCL/F, strong CYP3A inhibitor ([1]; covariate effect on CL/F): 0.18
- θCL/F,OATP1B3 inhibitor ([1]; covariate effect on CL/F): 0.85
- θV2/F, CLL/SLL/NHL ([1]; covariate effect on V2/F): 1.71
- θV2/F,SEX=female ([1]; covariate effect on V2/F): 0.68
- CL/F ([1]; final PopPK model): 447 L/day
- Q/F ([1]; final PopPK model): 97.2 L/day
- V2/F ([1]; final PopPK model): 118 L
- V3/F ([1]; final PopPK model): 119 L
- ka ([1]; first-order absorption rate constant): 3.72 day⁻¹
- θF1,FOOD=fasting [1, 6]: 0.34
- θF1,FOOD=fed [1, 6]: 1.23
- θF1,FOOD=high fat [1, 6]: 1.43
- θF1,FOOD=moderate fat [1, 6]: 1.31
- Variability (CV) of CL/F ([1]; inter-individual variability): CV = 39.1%
- Variability (CV) of F1 ([1]; inter-individual variability): CV = 31.2%
- Variability (CV) of V2/F ([1]; inter-individual variability): CV = 45.3%
- ω^2CL/F ([1]; inter-individual variance): 0.15
- ω^2F1 ([1]; inter-individual variance): 0.10
- ω^2V2/F ([1]; inter-individual variance): 0.21
- σ^2add ([1]; residual variance, additive): 3.07 × 10^–7
- σ^2prop ([1]; residual variance, proportional): 0.22
- Increase of venetoclax CL/F by concomitant R administration [2]: 1.21 fold
- EC50 for tumor size (tumor size): 0.146 µg/mL
- Increase in CL/F for venetoclax when co-administered with R [4]: 7%
- Association between venetoclax AUCss nominal and PET-CR rates (1L DLBCL): No clear association
- EC50 for circulating lymphocyte counts [5]: 0.00863 µg/mL
